Measurements reported in ChEMBL document CHEMBL3826892, “Second-Generation Phenylthiazole Antibiotics with Enhanced Pharmacokinetic Properties” (J Med Chem, 2016).
Values after ≈ are worked out from the molar mass of the structure shown.

Experiments:
[1] = test system: Staphylococcus aureus; assay: Antimicrobial activity against methicillin-resistant Staphylococcus aureus RCMB 2658 clinical isolate after 20 hrs by broth microdilution method; format: functional; conditions: RCMB 2658, 20 h
Method in brief: (§1)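 CLSI broth microdilution in cation-adjusted Mueller Hinton broth. Compounds were serially diluted in triplicate and plates held at 37 °C for 20 h. MIC was taken by eye as the lowest concentration with no visible growth, and the average of the triplicate determinations is reported.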

[2] = test system: Staphylococcus aureus; assay: Bactericidal activity against methicillin-resistant Staphylococcus aureus USA300 assessed as time required to reduce bacterial inoculum to zero colony forming units at 3 times MIC by time kill assay; format: functional
Method in brief: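 Samples taken at 2, 4, 6, 8, 10, 12 and 24 h were serially diluted in PBS and plated on trypticase soy agar. Viable CFU/mL were counted after at least 16 h at 37 °C.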

[3] = test system: HaCaT; assay: Cytotoxicity against human HaCaT cells assessed as cell viability up to 16 ug/ml after 2 hrs by MTS assay; format: cell-based
Method in brief: (§2)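 HaCaT keratinocytes were grown in DMEM with 10% FBS at 37 °C, 5% CO₂. They were exposed in triplicate to 8–256 μg/mL for 2 h, then MTS was added. Background-corrected absorbance was expressed as % viability relative to a DMSO vehicle control.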

[4] = Aqueous solubility of the compound in PBS after 2 hrs by turbidity assay; format: physicochemical
Method in brief: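 Serial dilutions were made […] and diluted 100-fold into PBS. After 2 h, turbidity was read at 540 nm with pre-addition background subtracted. Turbidity was taken as absorbance > blank mean + 3 SD. Solubility limit is the highest concentration with no turbidity.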

[5] = test system: Staphylococcus aureus; assay: Potency index, ratio of vancomycin MIC to compound MIC for methicillin-resistant Staphylococcus aureus RCMB 2658 clinical isolate; format: functional
[6] = test system: Staphylococcus aureus; assay: Antimicrobial activity against methicillin-sensitive Staphylococcus aureus NRS72 clinical isolate after 20 hrs by broth microdilution method; format: functional; conditions: NRS72, 20 h; method in brief: as §1
[7] = test system: Staphylococcus aureus; assay: Antimicrobial activity against methicillin-resistant Staphylococcus aureus NRS119 clinical isolate after 20 hrs by broth microdilution method; format: functional; conditions: NRS119, 20 h; method in brief: as §1
[8] = test system: Staphylococcus aureus; assay: Antimicrobial activity against methicillin-resistant Staphylococcus aureus USA400 NRS123 clinical isolate after 20 hrs by broth microdilution method; format: functional; conditions: USA400 NRS123, 20 h; method in brief: as §1
[9] = test system: Staphylococcus aureus; assay: Antimicrobial activity against methicillin-resistant Staphylococcus aureus USA100 NRS382 clinical isolate after 20 hrs by broth microdilution method; format: functional; conditions: USA100 NRS382, 20 h; method in brief: as §1
[10] = test system: Staphylococcus aureus; assay: Antimicrobial activity against methicillin-resistant Staphylococcus aureus USA200 NRS383 clinical isolate after 20 hrs by broth microdilution method; format: functional; conditions: USA200 NRS383, 20 h; method in brief: as §1
[11] = test system: Staphylococcus aureus; assay: Antimicrobial activity against methicillin-resistant Staphylococcus aureus USA300 NRS384 clinical isolate after 20 hrs by broth microdilution method; format: functional; conditions: USA300 NRS384, 20 h; method in brief: as §1
[12] = test system: Staphylococcus aureus; assay: Antimicrobial activity against vancomycin-resistant Staphylococcus aureus 10 clinical isolate after 20 hrs by broth microdilution method; format: functional; conditions: isolate 10, 20 h; method in brief: as §1
[13] = test system: Enterococcus faecium; assay: Antimicrobial activity against vancomycin-resistant Enterococcus faecium ATCC 700221 after 20 hrs by broth microdilution method; format: functional; conditions: ATCC 700221, 20 h; method in brief: as §1
[14] = test system: Staphylococcus aureus; assay: Bactericidal activity against methicillin-sensitive Staphylococcus aureus NRS72 clinical isolate after 20 hrs by broth microdilution method; format: functional; conditions: NRS72, 20 h
[15] = test system: Staphylococcus aureus; assay: Bactericidal activity against methicillin-resistant Staphylococcus aureus NRS119 clinical isolate after 20 hrs by broth microdilution method; format: functional; conditions: NRS119, 20 h
[16] = test system: Staphylococcus aureus; assay: Bactericidal activity against methicillin-resistant Staphylococcus aureus USA400 NRS123 clinical isolate after 20 hrs by broth microdilution method; format: functional; conditions: USA400 NRS123, 20 h
[17] = test system: Staphylococcus aureus; assay: Bactericidal activity against methicillin-resistant Staphylococcus aureus USA100 NRS382 clinical isolate after 20 hrs by broth microdilution method; format: functional; conditions: USA100 NRS382, 20 h
[18] = test system: Staphylococcus aureus; assay: Bactericidal activity against methicillin-resistant Staphylococcus aureus USA200 NRS383 clinical isolate after 20 hrs by broth microdilution method; format: functional; conditions: USA200 NRS383, 20 h
[19] = test system: Staphylococcus aureus; assay: Bactericidal activity against methicillin-resistant Staphylococcus aureus USA300 NRS384 clinical isolate after 20 hrs by broth microdilution method; format: functional; conditions: USA300 NRS384, 20 h
[20] = test system: Staphylococcus aureus; assay: Bactericidal activity against vancomycin-resistant Staphylococcus aureus 10 clinical isolate after 20 hrs by broth microdilution method; format: functional; conditions: isolate 10, 20 h
[21] = test system: Enterococcus faecium; assay: Bactericidal activity against vancomycin-resistant Enterococcus faecium ATCC 700221 after 20 hrs by broth microdilution method; format: functional; conditions: ATCC 700221, 20 h
[22] = Ratio of non toxic dose for cytotoxicity against human HaCaT cells to MIC for methicillin-resistant Staphylococcus aureus RCMB 2658 clinical isolate; format: toxicity, cell-based
Method in brief: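 HaCaT keratinocytes in DMEM with 10% FBS at 37 °C, 5% CO2, exposed for 2 h to 8–256 μg/mL, then MTS read-out. Viability is given as a percentage of the DMSO control, in triplicate. The highest non-toxic concentration is divided by the MRSA MIC.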

[23] = test system: HaCaT; assay: Cytotoxicity against human HaCaT cells assessed as cell viability up to 64 ug/ml after 2 hrs by MTS assay; format: cell-based; method in brief: as §2
[24] = Apparent permeability across apical to basolateral side in human Caco2 cells at pH 6.5 after 2 hrs by LC/MS/MS analysis; format: ADME, cell-based; conditions: Caco-2, pH 6.5
Method in brief: (§3)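 Caco-2 cells were grown and differentiated for 3 weeks, fed every 2 days. Compound was added to the apical or basolateral side and measured on the opposite side after 2 h by LC/MS/MS. Apical buffer was pH 6.5 transport buffer (glucose, 10 mM HEPES, HBSS) with 100 μM Lucifer yellow; basolateral buffer was pH 7.4. Lucifer yellow fluorescence checked monolayer integrity. Papp = (dQ/dt)/C₀A; efflux ratio = Papp(B→A)/Papp(A→B).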

[25] = Efflux ratio of apparent permeability from basolateral to apical side over apical to basolateral side in human Caco2 cells after 2 hrs by LC/MS/MS analysis; format: ADME, cell-based; conditions: Caco-2; method in brief: as §3
[26] = Cmax in Sprague-Dawley rat plasma at 50 mg/kg administered via oral gavage measured 24 hrs post dose by LC/MS/MS analysis; format: ADME, organism-based; set-up: dose 50 mg/kg, route oral
Method in brief: (§4)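 Male naive Sprague-Dawley rats (n = 3) received a single 50 mg/kg oral gavage dose in 5% ethanol, 45% PEG 400, 50% water. Blood was collected into EDTA-K2 tubes over 24 h post dose. Plasma was protein-precipitated with acetonitrile and parent was quantified by LC/MS/MS to derive PK parameters.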

[27] = Tmax in Sprague-Dawley rat plasma at 50 mg/kg administered via oral gavage measured 24 hrs post dose by LC/MS/MS analysis; format: ADME, organism-based; method in brief: as §4
[28] = AUClast in Sprague-Dawley rat plasma at 50 mg/kg administered via oral gavage measured 24 hrs post dose by LC/MS/MS analysis; format: ADME, organism-based; set-up: dose 50 mg/kg, time 0 - last, route oral; method in brief: as §4
[29] = test system: Rattus norvegicus; assay: Half life in Sprague-Dawley rat plasma at 50 mg/kg administered via oral gavage measured 24 hrs post dose by LC/MS/MS analysis; format: ADME, organism-based; conditions: in vivo; method in brief: as §4
[30] = Mean residence time in Sprague-Dawley rat plasma at 50 mg/kg administered via oral gavage measured 24 hrs post dose by LC/MS/MS analysis; format: ADME, organism-based; method in brief: as §4
[31] = test system: Rattus norvegicus; assay: Elimination rate constant in Sprague-Dawley rat plasma at 50 mg/kg administered via oral gavage by LC/MS/MS analysis; format: ADME, organism-based; conditions: in vivo; method in brief: as §4
[32] = Total AUC in Sprague-Dawley rat plasma at 50 mg/kg administered via oral gavage measured 24 hrs post dose by LC/MS/MS analysis; format: ADME, organism-based; set-up: dose 50 mg/kg, route oral, time AUCmax; method in brief: as §4
[33] = Apparent permeability across basolateral to apical side in human Caco2 cells at pH 7.4 after 2 hrs by LC/MS/MS analysis; conditions: Caco-2, pH 7.4

Structure (SMILES): CCCCc1ccc(-c2nc(C)c(/C(C)=N/NC(=N)N)s2)cc1
- MIC [1]: 4.8 µg/mL (≈ 14.6 µM)
- Time [2]: 6 h
- Activity [3]: Non-toxic

Structure (SMILES): Cc1nc(-c2ccc(C3=CCCCC3)cc2)sc1-c1ccnc(N)n1
- MIC [1]: 0.78 µg/mL (≈ 2.24 µM)
- solubility kinetic at 2 h [4]: 37 µM (≈ 12.9 µg/mL)
- Ratio [5]: 1

Structure (SMILES): CCCCc1ccc(-c2nc(C)c(-c3ccnc(N=C(N(C)C)N(C)C)n3)s2)cc1
- MIC [1]: > 25 µg/mL

Structure (SMILES): Cc1nc(-c2ccc(C3=CCCCCC3)cc2)sc1-c1ccnc(N)n1
- MIC [1]: 3.12 µg/mL (≈ 8.61 µM)

Structure (SMILES): CCCCc1ccc(-c2nc(C)c(-c3ccnc(NN)n3)s2)cc1
- MIC [1]: 0.4 µg/mL (≈ 1.18 µM)
- MIC [6]: 2 µg/mL (≈ 5.89 µM)
- MIC [7]: 2 µg/mL (≈ 5.89 µM)
- MIC [8]: 2 µg/mL (≈ 5.89 µM)
- MIC [9]: 2 µg/mL (≈ 5.89 µM)
- MIC [10]: 2 µg/mL (≈ 5.89 µM)
- MIC [11]: 2 µg/mL (≈ 5.89 µM)
- MIC [12]: 1 µg/mL (≈ 2.95 µM)
- MIC [13]: 2 µg/mL (≈ 5.89 µM)
- MBC [14]: 8 µg/mL (≈ 23.6 µM)
- MBC [15]: 2 µg/mL (≈ 5.89 µM)
- MBC [16]: 2 µg/mL (≈ 5.89 µM)
- MBC [17]: 4 µg/mL (≈ 11.8 µM)
- MBC [18]: 2 µg/mL (≈ 5.89 µM)
- MBC [19]: 2 µg/mL (≈ 5.89 µM)
- MBC [20]: 2 µg/mL (≈ 5.89 µM)
- MBC [21]: 8 µg/mL (≈ 23.6 µM)
- solubility kinetic at 2 h [4]: 55 µM (≈ 18.7 µg/mL)
- Time [2]: 2 h
- selectivity ratio [22]: 160
- Activity [23]: Non-toxic
- Papp A→B at 2 h [24]: 1.6 ×10⁻⁶ cm/s
- efflux ratio at 2 h [25]: 1.8
- Cmax [26]: 9330 ng/mL
- Tmax [27]: 4.67 h
- AUC(0-t) at 24 h [28]: 83200 ng·h/mL
- t1/2 [29]: 8.24 h
- MRT [30]: 7.74 h
- Kel [31]: 0.19 h⁻¹
- AUC at 24 h [32]: 100000 ng·h/mL
- Papp B→A at 2 h [33]: 2.8 ×10⁻⁶ cm/s

Structure (SMILES): CCCCc1ccc(-c2nc(C)c(-c3ccnc(N4CCCC4)n3)s2)cc1
- MIC [1]: > 25 µg/mL

Structure (SMILES): CCCCc1ccc(-c2nc(C)c(-c3ccn4ncnc4n3)s2)cc1
- MIC [1]: > 25 µg/mL

Structure (SMILES): CCCCc1ccc(-c2nc(C)c(-c3ccnc(NC#N)n3)s2)cc1
- MIC [1]: 18.7 µg/mL (≈ 53.5 µM)

Structure (SMILES): Cc1nc(-c2ccc(-c3ccsc3)cc2)sc1-c1ccnc(N)n1
- MIC [1]: 6.25 µg/mL (≈ 17.8 µM)
- solubility kinetic at 2 h [4]: 8.5 µM (≈ 2.98 µg/mL)

Structure (SMILES): CCCCc1ccc(-c2nc(C)c(-c3ccnc(NC)n3)s2)cc1
- MIC [1]: > 25 µg/mL

Structure (SMILES): CCCCc1ccc(-c2nc(C)c(-c3ccnc(NC(=N)N)n3)s2)cc1
- MIC [1]: 1.56 µg/mL (≈ 4.26 µM)

Structure (SMILES): Cc1nc(-c2ccc(/C=C/C3CCCCC3)cc2)sc1-c1ccnc(N)n1
- MIC [1]: 3.12 µg/mL (≈ 8.29 µM)

Structure (SMILES): CCCCc1ccc(-c2nc(C)c(-c3ccnc(-c4cccnc4)n3)s2)cc1
- MIC [1]: 17.2 µg/mL (≈ 44.5 µM)

Structure (SMILES): Cc1nc(-c2ccc(C=C3CCCCC3)cc2)sc1-c1ccnc(N)n1
- MIC [1]: 1.56 µg/mL (≈ 4.3 µM)
